Laboratory results reported in ChEMBL document CHEMBL1158827, “Free-radical-scavenging and xanthine oxidase inhibitory constituents from Stereospermum personatum” (J Nat Prod, 2005).
The source made the active and inactive calls. No cut-off for these calls is given here.

Key:
[1] = Antioxidant activity assessed as DPPH scavenging activity; type: functional
Outline: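 SC50 is the concentration scavenging 50% of the DPPH free radical under the assay conditions. It was obtained by linear regression over at least five concentrations, each in triplicate, and reported as the mean.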

[2] = target: T1, Xanthine dehydrogenase/oxidase (Homo sapiens, UniProt P47989); test: Inhibition of xanthine oxidase at 50 ug/ml
Outline: (§1)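 Single-concentration screen at 50 µg/mL. Samples showing less than 10% activity at this level were not carried forward to IC50 or SC50 determination.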

[3] = target: T1, Xanthine dehydrogenase/oxidase; test: Inhibition of xanthine oxidase
[4] = target: T1, Xanthine dehydrogenase/oxidase; test: Inhibition of xanthine oxidase at 132 uM
[5] = Antioxidant activity assessed as DPPH scavenging activity at 50 ug/ml; type: functional; outline: as §1

T1 sequence (P47989 whole entry): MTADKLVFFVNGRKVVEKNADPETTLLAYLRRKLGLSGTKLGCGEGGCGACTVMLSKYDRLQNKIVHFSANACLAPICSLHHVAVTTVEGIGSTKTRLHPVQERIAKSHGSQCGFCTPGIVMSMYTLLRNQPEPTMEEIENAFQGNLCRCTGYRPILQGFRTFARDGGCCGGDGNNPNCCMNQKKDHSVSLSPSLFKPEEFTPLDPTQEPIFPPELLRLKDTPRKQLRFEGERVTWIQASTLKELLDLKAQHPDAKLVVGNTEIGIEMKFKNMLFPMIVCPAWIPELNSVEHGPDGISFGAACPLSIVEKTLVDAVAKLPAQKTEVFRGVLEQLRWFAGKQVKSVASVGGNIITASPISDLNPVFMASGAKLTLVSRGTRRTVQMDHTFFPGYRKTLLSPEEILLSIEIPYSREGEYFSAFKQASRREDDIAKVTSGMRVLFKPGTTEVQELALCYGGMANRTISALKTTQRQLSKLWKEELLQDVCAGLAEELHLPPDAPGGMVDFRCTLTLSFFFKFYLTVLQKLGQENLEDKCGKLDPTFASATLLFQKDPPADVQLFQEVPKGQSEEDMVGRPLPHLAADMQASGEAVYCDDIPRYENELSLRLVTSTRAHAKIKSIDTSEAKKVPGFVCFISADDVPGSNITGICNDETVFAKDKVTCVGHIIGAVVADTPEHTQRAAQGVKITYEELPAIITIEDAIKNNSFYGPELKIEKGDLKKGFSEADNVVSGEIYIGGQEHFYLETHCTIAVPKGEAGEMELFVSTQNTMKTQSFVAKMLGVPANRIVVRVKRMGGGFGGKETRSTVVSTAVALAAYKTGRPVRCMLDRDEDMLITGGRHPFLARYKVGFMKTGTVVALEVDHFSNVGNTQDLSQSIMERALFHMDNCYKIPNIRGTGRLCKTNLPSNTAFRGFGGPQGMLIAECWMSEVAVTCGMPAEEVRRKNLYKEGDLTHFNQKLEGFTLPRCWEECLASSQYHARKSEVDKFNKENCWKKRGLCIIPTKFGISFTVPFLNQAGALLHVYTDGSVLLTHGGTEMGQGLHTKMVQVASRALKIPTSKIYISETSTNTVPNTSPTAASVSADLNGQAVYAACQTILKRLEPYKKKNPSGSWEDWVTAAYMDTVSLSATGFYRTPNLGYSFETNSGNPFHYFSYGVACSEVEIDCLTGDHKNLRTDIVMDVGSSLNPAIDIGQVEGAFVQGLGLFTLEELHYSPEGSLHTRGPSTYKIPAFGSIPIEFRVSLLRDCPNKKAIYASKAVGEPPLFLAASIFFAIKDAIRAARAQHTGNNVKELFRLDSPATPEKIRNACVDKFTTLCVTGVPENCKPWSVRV

| Activity [2] | IC50 [3] | inhibition at 132 µM [4] | Structure (SMILES) | SC50 [1] | Activity [5] |
| --- | --- | --- | --- | --- | --- |
| Not Active |  |  | COc1cc(COC/C=C/c2cc(OC)c(OC)c(OC)c2)ccc1O | 7.58 µM |  |
|  | 101 µM |  | COc1cc([C@H]2c3cc(O)c(OC)cc3C[C@@](O)(CO)[C@@H]2CO)ccc1O | 17.4 µM |  |
|  | 111 µM |  | COc1cc(C[C@@H]2COC[C@@H]2C(O)c2ccc(O)c(OC)c2)ccc1O (stereo partly drawn) | 15.2 µM |  |
|  |  |  | Cc1c(C)c2c(c(C)c1O)CCC(C)(C(=O)O)O2 (stereo not drawn) | 15.9 µM |  |
|  | 213 µM |  | COc1cc(C[C@@H](CO)[C@H](CO)Cc2ccc(O)c(OC)c2)ccc1O [(+)-SECOISOLARICIRESINOL] | 12.5 µM |  |
| Not Active |  |  | COc1cc(/C=C/C(=O)O)ccc1O [FERULATE] | 32.5 µM |  |
|  |  | 23.6% | COc1cc(C[C@]2(O)CO[C@@H](c3ccc(O)c(OC)c3)[C@@H]2CO)ccc1O [OLIVIL] | 15.1 µM |  |
| Not Active |  |  | CC1=CCc2c1cc1c(c2C)C(=O)c2ccccc2C1=O [STEREQUINONE A] |  | inactive |
| Not Active |  |  | CC(=O)CCc1ccc2c(c1C)C(=O)c1ccccc1C2=O [STEREQUINONE F] |  | inactive |
| Not Active |  |  | COc1ccc2c(c1)C(=O)c1c(ccc(CCC(C)=O)c1C)C2=O [STEREQUINONE G] |  | inactive |
| Not Active |  |  | Cc1c(CCC(C)O)ccc2c1C(=O)c1ccccc1C2=O (stereo not drawn) [STEREQUINONE H] |  | inactive |
| Not Active |  |  | COc1ccc2c(c1)C(=O)C1(O)C(=CC3=C(C)CCC3=C1C)C2=O (stereo not drawn) [STEREQUINONE I] |  | inactive |
